Assay results collected from several papers.
Each line is one published result; the experiments were not run side by side.
Organism: Plasmodium falciparum
Observed: parasite growth

With `Cc1ccc(-c2ccccc2C(=O)Nc2c(C)cccc2C(=O)O)cc1` the IC50 was greater than 10000 nM (NF54; 48 h, blood stage).
For `c1ccc(Cn2c(N3CCNCC3)nc3cc(-c4cc[nH]n4)ccc32)cc1`, the IC50 was greater than 10000 nM (NF54; blood stage).
With `COC1=CC(c2ccc[nH]2)=NC1=Cc1ccc(CCCCCCCCCCCO)[nH]1` the IC50 was 59 nM (D6; blood stage).
For `COC(=O)c1cccc(-c2nc3c(N4CCC(N5CCN(C)CC5)CC4)nccc3[nH]2)c1`, the IC50 was less than 100 nM (NF54; blood stage).
The IC50 of `Clc1ccc2c(N3CCN(CCCN4CCN(c5ccnc6cc(Cl)ccc56)CC4)CC3)ccnc2c1` is reported as 25.8 nM (blood stage).
The IC50 of `C/C=C/C=C/C=C/c1c(O)cc(CC=C(C)C)c(O)c1C=O` is reported as 1.8 µg/mL (D6; 72 h, blood stage).
For `COc1cc(NC(C)CCCNCOC(=O)NCCCC(C)Nc2cc(OC)cc3cccnc23)c2ncccc2c1.Cl.Cl` (centres unmarked), the IC50 was 2.7 µg/mL (W2; drug-resistant strain, blood stage).
`C[C@@H](c1cc(Cl)cc(Cl)c1)N(C)c1ncc2c(N)nc(N)nc2n1` has an IC50 of 8180 nM (SYBR Green; blood stage).
With `CCN(CC)CCCC(C)Nc1ccnc2cc(Cl)ccc12` (centres unmarked) the IC50 was 0.016 µg/mL (D6; blood stage).
`C[C@@]12CCC[C@]3(C)C4=CC(=O)OCC4=C[C@@H](OC1=O)C23` (some centres unmarked) gave an IC50 of 0.2 µg/mL (W2; 72 h, drug-resistant strain, blood stage).
For `NCCNc1nc2cc(Cl)ccc2n1Cc1ccccc1`, the IC50 was 245 nM (NF54; blood stage).
With `Cc1ccc2c(c1C)NC(=O)[C@]21NN=C(c2ccccc2)S1` the IC50 was 960 nM (SYBR Green; blood stage).
With `Clc1ccc2c(nc(N3CCNCC3)n2Cc2ccccc2)c1Br` the IC50 was 71 nM (NF54; blood stage).
For `C[C@@H]1CC[C@H]2[C@@H](C)C(=O)O[C@@H]3O[C@@]4(C)CC[C@@H]1[C@]32OO4`, the IC50 was 0.0047 µg/mL (D6; 72 h, blood stage).
`COC1=CC(c2ccc[nH]2)=NC1=Cc1ccc(CCCCCCCCCCCCO)[nH]1` gave an IC50 of 38 nM (D6; blood stage).
The IC50 of `COc1cc(C)c(-c2ccc(O)c3c2C[C@@H](C)N[C@@H]3C)c2cccc(O)c12` (single isomer, unassigned) is reported as 38.4 nM (SYBR Green; NF54; blood stage).
With `NC1CCN(c2nc3cc(Cl)ccc3n2Cc2ccccc2)CC1` the IC50 was 22 nM (NF54; blood stage).
`CCN(CC)CCCC(C)Nc1ccnc2cc(Cl)ccc12` (centres unmarked) gave an IC50 of 201 nM.
With `Cc1cccc(C(=O)O)c1NC(=O)c1ccccc1-c1ccccc1` the IC50 was greater than 10000 nM (resazurin; NF54; 48 h, gametocyte).
With `Brc1ccc2c(c1)nc(C1CCNCC1)n2Cc1ccccc1` the IC50 was 28 nM (NF54; blood stage).
`CN1CCN(C2CCN(c3nccc4[nH]c(-c5ccc(F)c(C(F)(F)F)c5)nc34)CC2)CC1` has an IC50 of less than 100 nM (NF54; blood stage).
For `O=C(O)c1cc(-c2ccc(Br)cc2)nc2ccc(Cl)cc12`, the IC50 was 60000 nM (SYBR Green; blood stage).
`CCCCCCCCCCCCCC(O)CC(O)CO` (centres unmarked) has an IC50 of 28.2 µg/mL (D6; blood stage).
For `CCN(CC)CCCC(C)Nc1ccnc2cc(Cl)ccc12` (centres unmarked), the IC50 was 0.01 µg/mL (D6; 72 h, blood stage).
`COc1cccc2c(=O)c(C)c(-c3ccc(Cc4ccc(OC(F)(F)F)cc4)cc3)[nH]c12` has an IC50 of greater than 350 nM (3D7; blood stage).
`CCN(CC)CCCC(C)Nc1ccnc2cc(Cl)ccc12` (centres unmarked) has an IC50 of 7.4 nM (ELISA; 3D7; blood stage).
With `C[C@@H]1CC[C@H]2[C@@H](C)C(=O)O[C@@H]3O[C@@]4(C)CC[C@@H]1[C@]32OO4` the IC50 was 0.0085 µg/mL (D6; blood stage).
For `C[C@@H]1CC[C@H]2[C@@H](C)C(=O)O[C@@H]3O[C@@]4(C)CC[C@@H]1[C@]32OO4`, the IC50 was 15 nM (W2; drug-resistant strain, blood stage).
The IC50 of `N=C(N)c1ccc(OCCCCCOc2ccc(C(=N)N)cc2)cc1` is reported as 5.6 nM (SYBR Green; blood stage).
The IC50 of `C[C@H]1[C@@H](O)O[C@@H]2O[C@@]3(C)CC[C@H]4[C@H](C)CC[C@@H]1[C@@]24OO3` is reported as 25.2 nM (3D7; 24 h, blood stage).
`NCCCCNc1nc2cc(Cl)ccc2n1Cc1ccccc1` gave an IC50 of 1340 nM (NF54; blood stage).
`N=C(N)NCCCCC(=O)Nc1cc(C(F)(F)F)cc(NC(=O)c2cc(C(=O)Nc3cc(C(F)(F)F)cc(NC(=O)CCCCNC(=N)N)c3O[C@@H]3CCNC3)ncn2)c1O[C@@H]1CCNC1` has an IC50 of 670 nM (SYBR Green; blood stage).
The IC50 of `COc1ccccc1-c1ccccc1C(=O)Nc1c(C)cccc1C(=O)O` is reported as greater than 10000 nM (resazurin; NF54; 48 h, gametocyte).
For `Clc1ccc2c(nc(N3CCNCC3)n2Cc2ccccc2)c1-c1ccccc1`, the IC50 was 3650 nM (NF54; blood stage).
The IC50 of `COc1nc2ccc(Br)cc2cc1[C@@H](c1ccccc1)[C@@](O)(CCN(C)C)c1cccc2ccccc12` is reported as 1090 nM (SYBR Green; blood stage).
The IC50 of `O=C(Nc1ccnc(C(F)(F)F)c1)Nc1cccc2c1OC(F)(F)O2` is reported as 700 nM (NF54; blood stage).
With `CC[C@@H](C)[C@H]1O[C@@H](c2c(O)c(-c3ccccc3)cn(O)c2=O)[C@H](C)C[C@@H]1C` the IC50 was 0.2 µg/mL (W2; 72 h, drug-resistant strain, blood stage).
With `NCCN(C(=O)c1ccc(Cl)cc1Cl)c1ccc(OCc2ccc(Cl)cc2)cc1` the IC50 was 2810 nM (SYBR Green; blood stage).
The IC50 of `O=C(Nc1ccccc1C(=O)O)c1ccc(-c2ccc(F)cc2)cc1` is reported as greater than 10000 nM (resazurin; NF54; 48 h, gametocyte).
For `O[C@@H](c1cc(C(F)(F)F)nc2c(C(F)(F)F)cccc12)[C@H]1CCCCN1`, the IC50 was 17 nM (SYBR Green; blood stage).
`O=C(Nc1cc(F)ccc1C(=O)O)c1ccc(-c2ccccc2)cc1` has an IC50 of 105 nM (resazurin; NF54; 48 h, gametocyte).
